From PMC3654042 (Environmental toxicology, 2012)
Entries after “also recorded” stand apart in the source; their conditions may differ. Like-named read-outs stand apart in the source and are kept apart here.

Assays:
[1] = tested on: human neuroblastoma SH-SY5Y cells; test: Apoptosis assay; type: cell-based; details: 0–10 µM, serum-free medium
Outline: (§1)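 Treatment at 0–10 µM in serum-free medium at 37°C in 5% CO2/95% humidified air, one addition per well. Exposure is 24 h per methods and 48 h per figure legend. A549 were seeded at 2 × 10^5 per well and SH-SY5Y at 3 × 10^5 per well in 24-well plates. Stained in the dark with EB/AO 10 µg/mL for 15 min and viewed at 400× with 480/30 nm excitation. Green nuclei were scored live, condensed or fragmented orange chromatin apoptotic, and normal orange nuclei necrotic.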

[2] = tested on: human lung cancer A549 cells; test: Apoptosis assay; type: cell-based; details: 0–10 µM, serum-free medium
Outline: as §1

[3] = tested on: human lung cancer A549 cells; test: Cell viability; type: cell-based; details: for cell degeneration: A549 cells, 1–200 µM, 48 h
Outline: (§2)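 A549 cells grown in DMEM/F12 with 10% heat-inactivated FBS and penicillin/streptomycin at 37°C, 5% CO2, trypsinized at 80–90% confluence, and seeded in 96-well plates. Treated with test compound (1–200 µM, acetone vehicle, 1% final) in serum-free RPMI 1640/F12, with the same dose re-added at 24 h, for 48 h. Resazurin (0.05%) added for 2 h in the dark at room temperature. Fluorescence read at ex 560/em 590 nm and expressed as % of untreated control, mean ± SEM, N = 4.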

[4] = tested on: human neuroblastoma SH-SY5Y cells; test: Cell viability; type: cell-based; details: for cell degeneration: SH-SY5Y cells, 1–200 µM, 48 h
Outline: as §2, with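 “SH-SY5Y neuroblastoma” for “A549”, “plated” for “seeded”, “Exposed in serum-free DMEM/F12 to” for “Treated with”, “final), re-dosed identically” for “final) in serum-free RPMI 1640/F12, with the same dose re-added”, “nm” for “nm and expressed”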

[5] = target: T1, purified porcine liver PMPMEase (Sus scrofa, UniProt Q29550); test: Inhibition of purified porcine liver PMPMEase; type: biochemical; details: for residual enzyme activity (suppressed to) / inhibition of PMPMEase: fragrance 1 mM, PMPMEase 5 µg, 1 mM RD-PNB, 1 h; for residual enzyme activity (suppressed to): % of uninhibited control
T1 sequence (Q29550 19-566): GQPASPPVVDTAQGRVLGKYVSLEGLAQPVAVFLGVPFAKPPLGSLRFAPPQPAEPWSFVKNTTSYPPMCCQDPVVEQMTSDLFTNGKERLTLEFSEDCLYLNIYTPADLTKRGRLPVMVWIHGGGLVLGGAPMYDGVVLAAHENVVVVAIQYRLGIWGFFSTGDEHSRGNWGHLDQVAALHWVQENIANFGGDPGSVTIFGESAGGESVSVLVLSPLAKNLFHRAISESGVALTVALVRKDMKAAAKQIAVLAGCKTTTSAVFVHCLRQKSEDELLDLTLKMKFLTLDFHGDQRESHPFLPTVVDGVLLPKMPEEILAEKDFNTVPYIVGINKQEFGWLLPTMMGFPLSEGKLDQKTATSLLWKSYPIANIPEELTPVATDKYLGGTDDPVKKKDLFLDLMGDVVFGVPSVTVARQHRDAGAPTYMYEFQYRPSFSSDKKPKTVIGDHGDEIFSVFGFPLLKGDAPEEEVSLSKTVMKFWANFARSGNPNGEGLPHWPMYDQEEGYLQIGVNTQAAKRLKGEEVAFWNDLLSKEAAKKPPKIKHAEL
Outline: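 Single-concentration screen: test compound 1 mM in DMSO was incubated with 5 µg purified pig liver PMPMEase and 1 mM RD-PNB substrate for 1 h in 100 mM Tris–HCl, pH 7.4, at 37°C. Stopped with methanol, chilled on ice, and centrifuged at 5000 × g for 5 min. Residual activity was measured by reversed-phase HPLC of the supernatant, as % of uninhibited control, N = 3.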

[6] = purified porcine liver PMPMEase, RD-PNB substrate

CC1COCc2cc3c(cc21)C(C)(C)C(C)C3(C)C (stereo not drawn) [Galaxolide]
apoptosis (AO/EB staining, words) [1]: induced apoptosis | apoptosis (AO/EB staining, words) [2]: induced apoptosis | cell degeneration [3]: significant degeneration | EC50 ([3]; Homo sapiens, A549, read-out: EC50 cell degeneration): 58 µM | EC50 ([4]; Homo sapiens, SH-SY5Y, read-out: EC50 cell degeneration): 26 µM | cell degeneration [4]: significant degeneration | Ki [5]: 11 µM | residual enzyme activity (suppressed to) [5]: less than 25%

CCCCC=O [Pentanal, pentanal]
Ki [5]: 173 µM | IC50 ([5]; IC50, purified porcine liver PMPMEase, value as worded in text): > 1000 µM | inhibition of PMPMEase [5]: 60% | residual enzyme activity (suppressed to) [5]: less than 25%

CC(=O)c1cc2c(cc1C)C(C)(C)C(C)CC2(C)C (stereo not drawn) [Tonalide]
apoptosis (AO/EB staining, words) [1]: apoptosis was observed in a concentration-dependent manner; also recorded: induced apoptosis | apoptosis (AO/EB staining, words) [2]: apoptosis was observed in a concentration-dependent manner; also recorded: induced apoptosis | cell degeneration [3]: significant degeneration | EC50 ([3]; read-out: EC50 cell degeneration, lung cancer A549 cells, resazurin reduction): 14 µM | cell degeneration [4]: significant degeneration | residual enzyme activity (suppressed to) [5]: less than 25% | Ki [5, 6]: 14 µM

O=C1CCCCCCCCCCCCCCO1 [ω-Pentadecalactone, ω-pentadecalactone]
residual enzyme activity (suppressed to) [5]: less than 25% | Ki [5, 6]: 46 µM

CCCCC1CCCCC(=O)O1 (stereo not drawn) [ε-decalactone]
inhibition of PMPMEase [5]: 30% | residual enzyme activity (suppressed to) [5]: less than 25%

CCCCCCCCC1CCC(=O)O1 (stereo not drawn) [Dodecalactone, γ-dodecalactone]
residual enzyme activity (suppressed to) [5]: less than 25% | Ki [5, 6]: 12 µM

CC1=C(C=O)C(C)(C)CCC1 [β-Cyclocitral, β-cyclocitral]
residual enzyme activity (suppressed to) [5]: less than 25% | Ki [5, 6]: 4 µM
